Measurements reported in ChEMBL document CHEMBL1165950, “Design and synthesis of new potent anticancer pyrazoles with high FLT3 kinase inhibitory selectivity” (Bioorg Med Chem, 2010).

Legend:
Assay type in all cases: functional
UO-31 [1] = assay: Cytotoxicity against human UO31 cells assessed as cell growth at 10 uM; settings: read-out: Activity
Summary of the method: (§1)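 NCI-60 screen: cells grown in RPMI 1640 with 5% FBS and 2 mM L-glutamine, plated at 5000–40,000 cells/well according to doubling time, and preincubated 24 h at 37 °C, 5% CO2. The single 10 µM dose (DMSO stock) was added, then incubated 48 h. Cells were TCA-fixed and stained with 0.4% SRB, read at 515 nm, and growth % calculated against time-zero and control plates.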

NCI-H460 [2] = assay: Cytotoxicity against human NCI-H460 cells assessed as cell growth at 0.001 uM after 48 hrs by sulforhodamine B assay; settings: NCI-H460, 48 h, read-out: Activity
OVCAR-8 [3] = assay: Cytotoxicity against human OVCAR8 cells assessed as cell growth at 10 uM after 48 hrs by sulforhodamine B assay; settings: OVCAR-8, 48 h, read-out: Activity
A498 = assay: Cytotoxicity against human A498 cells assessed as cell growth at 10 uM; settings: read-out: Activity
Summary of the method: (§2)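 Single-dose NCI-60 screen at 10 µM. Cells were grown in RPMI 1640 with 5% FBS and 2 mM L-glutamine, then treated for 48 h at 37 °C. Protein was measured by SRB staining with absorbance at 515 nm. Percentage growth was recorded, and inhibition percentage was calculated as 100 minus growth percentage.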

SW-620 = assay: Cytotoxicity against human SW620 cells assessed as cell growth at 0.001 uM after 48 hrs by sulforhodamine B assay; settings: SW-620, 48 h, read-out: Activity
OVCAR-8 [4] = assay: Cytotoxicity against human OVCAR8 cells assessed as cell growth at 100 nM after 48 hrs by sulforhodamine B assay; settings: OVCAR-8, 48 h, read-out: Activity
CAKI-1 [5] = assay: Cytotoxicity against human Caki1 cells assessed as cell growth at 10 uM; settings: read-out: Activity; summary of the method: as §2
NCI-H460 [6] = assay: Cytotoxicity against human NCI-H460 cells assessed as cell growth at 10 uM; settings: read-out: Activity; summary of the method: as §1
LOX IMVI = assay: Cytotoxicity against human LOXIMVI cells assessed as cell growth at 1 uM after 48 hrs by sulforhodamine B assay; settings: read-out: Activity
OVCAR-8 [7] = assay: Cytotoxicity against human OVCAR8 cells assessed as cell growth at 1 uM after 48 hrs by sulforhodamine B assay; settings: OVCAR-8, 48 h, read-out: Activity
K562 = assay: Cytotoxicity against human K562 cells assessed as cell growth at 100 nM after 48 hrs by sulforhodamine B assay; settings: K562, 48 h, read-out: Activity
CAKI-1 [8] = assay: Cytotoxicity against human Caki1 cells assessed as cell growth at 100 nM after 48 hrs by sulforhodamine B assay; settings: CAKI-1, 48 h, read-out: Activity
UO-31 [9] = assay: Cytotoxicity against human UO31 cells assessed as cell growth at 0.001 uM after 48 hrs by sulforhodamine B assay; settings: UO-31, 48 h, read-out: Activity
[10] = Cytotoxicity against human Hs 578T cells assessed as cell growth at 0.01 uM after 48 hrs by sulforhodamine B assay; settings: read-out: Activity
SK-MEL-5 = assay: Growth inhibition of human SK-MEL-5 cells after 48 hrs by sulforhodamine B assay; settings: SK-MEL-5, 48 h; for CC50: read-out: LC50 (the source's name)
Summary of the method: (§3)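 NCI 60-cell screen, five-dose mode. Cells grown in RPMI 1640 with 5% FBS and 2 mM L-glutamine and plated at 5000-40,000 cells/well according to doubling time. After 24 h preincubation, a Tz plate was TCA-fixed. Five concentrations (10-fold or 1/2 log dilutions) were applied for 48 h at 37 °C. SRB staining read at 515 nm. IC50 taken from [(Ti-Tz)/(C-Tz)]×100 = 50.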

NCI-H522 = assay: Cytotoxicity against human NCI-H522 cells assessed as cell growth at 100 nM after 48 hrs by sulforhodamine B assay; settings: NCI-H522, 48 h, read-out: Activity
CAKI-1 [11] = assay: Growth inhibition of human Caki1 cells after 48 hrs by sulforhodamine B assay; settings: CAKI-1, 48 h; for CC50: read-out: LC50 (the source's name)
Summary of the method: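 NCI five-dose SRB assay in RPMI 1640 with 5% FBS and 2 mM L-glutamine. Cells were preincubated 24 h, then exposed 48 h at 37 °C to five concentrations (10-fold or half-log serial dilutions from DMSO stocks). TCA fixation, SRB staining, and absorbance at 515 nm followed. IC50 was taken where [(Ti−Tz)/(C−Tz)]×100 = 50, with Tz as time-zero cell density.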

SK-MEL-28 = assay: Cytotoxicity against human SK-MEL-28 cells assessed as cell growth at 0.01 uM after 48 hrs by sulforhodamine B assay; settings: SK-MEL-28, 48 h, read-out: Activity
UACC-62 = assay: Cytotoxicity against human UACC62 cells assessed as cell growth at 1 uM after 48 hrs by sulforhodamine B assay; settings: UACC-62, 48 h, read-out: Activity
MDA-MB-468 [12] = assay: Cytotoxicity against human MDA-MB-468 cells assessed as cell growth at 1 uM after 48 hrs by sulforhodamine B assay; settings: MDA-MB-468, 48 h, read-out: Activity
RXF 393 = assay: Cytotoxicity against human RXF393 cells assessed as cell growth at 0.01 uM after 48 hrs by sulforhodamine B assay; settings: RXF 393, 48 h, read-out: Activity
786-0 = assay: Cytotoxicity against human 786-0 cells assessed as cell growth at 1 uM after 48 hrs by sulforhodamine B assay; settings: 786-0, 48 h, read-out: Activity
Summary of the method: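 NCI-60 five-dose screen. Cells were grown in RPMI 1640 with 5% FBS and 2 mM L-glutamine, plated at 5000–40,000 cells/well and preincubated for 24 h. Time-zero plates were TCA-fixed. DMSO-solubilized drug was added at five concentrations (10-fold or ½-log serial dilutions) for 48 h at 37 °C, 5% CO2. Cells were TCA-fixed, stained with 0.4% SRB and read at 515 nm. Percent growth used time-zero, control and test absorbances.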

TK-10 = assay: Cytotoxicity against human TK10 cells assessed as cell growth at 10 uM after 48 hrs by sulforhodamine B assay; settings: TK-10, 48 h, read-out: Activity
MDA-MB-468 [13] = assay: Cytotoxicity against human MDA-MB-468 cells assessed as cell growth at 0.01 uM after 48 hrs by sulforhodamine B assay; settings: MDA-MB-468, 48 h, read-out: Activity
KM12 = assay: Growth inhibition of human KM12 cells after 48 hrs by sulforhodamine B assay; settings: KM12, 48 h; for CC50: read-out: LC50 (the source's name); summary of the method: as §3
SK-OV-3 = assay: Growth inhibition of human SKOV3 cells after 48 hrs by sulforhodamine B assay; settings: SK-OV-3, 48 h; for CC50: read-out: LC50 (the source's name); summary of the method: as §3
MOLT-4 = assay: Growth inhibition of human MOLT4 cells after 48 hrs by sulforhodamine B assay; settings: MOLT-4, 48 h; summary of the method: as §3
T47D = assay: Cytotoxicity against human T47D cells assessed as cell growth at 1 uM after 48 hrs by sulforhodamine B assay; settings: read-out: Activity

## COc1cc(C)cc(-c2c(-c3ccnc(-c4ccc(C(C)=O)cc4)c3)cnn2CC#N)c1
UO-31 [1]
  growth at 10 µM: 57.4%
NCI-H460 [2]
  growth at 0.001 µM: 104%
OVCAR-8 [3]
  growth at 10 µM: 10%
A498
  growth at 10 µM: 83%
SW-620
  growth at 0.001 µM: 96%
OVCAR-8 [4]
  growth at 0.1 µM: 85%
CAKI-1 [5]
  growth at 10 µM: 70.4%
NCI-H460 [6]
  growth at 10 µM: 104%
LOX IMVI
  growth at 1 µM: 19%
OVCAR-8 [7]
  growth at 1 µM: 8%
K562
  growth at 0.1 µM: 47%
CAKI-1 [8]
  growth at 0.1 µM: 86%
UO-31 [9]
  growth at 0.001 µM: 88%
[10]
  growth at 0.01 µM: 98%
SK-MEL-5
  GI50: 1.94 µM
  TGI: 4.96 µM
  CC50: > 100 µM
NCI-H522
  growth at 0.1 µM: 76%
CAKI-1 [11]
  GI50: 4.24 µM
  TGI: > 100 µM
  CC50: > 100 µM
SK-MEL-28
  growth at 0.01 µM: 94%
UACC-62
  growth at 1 µM: 25%
MDA-MB-468 [12]
  growth at 1 µM: -48%
RXF 393
  growth at 0.01 µM: 101%
786-0
  growth at 1 µM: 10%
TK-10
  growth at 10 µM: 60%
MDA-MB-468 [13]
  growth at 0.01 µM: 84%
KM12
  GI50: 2.87 µM
  TGI: > 100 µM
  CC50: > 100 µM
SK-OV-3
  GI50: 4.22 µM
  TGI: > 100 µM
  CC50: > 100 µM
MOLT-4
  GI50: 2.63 µM
  LC50: > 100 µM
  TGI: > 100 µM
T47D
  growth at 1 µM: -9%

## Cc1cc(O)cc(-c2nn(CC#N)cc2-c2ccnc(-c3ccc(Oc4ccccc4)cc3)c2)c1
UO-31 [1]
  growth at 10 µM: 46.9%
NCI-H460 [2]
  growth at 0.001 µM: 100%
OVCAR-8 [3]
  growth at 10 µM: -88%
A498
  growth at 10 µM: 93.9%
SW-620
  growth at 0.001 µM: 93%
OVCAR-8 [4]
  growth at 0.1 µM: 87%
CAKI-1 [5]
  growth at 10 µM: 58.8%
NCI-H460 [6]
  growth at 10 µM: 61.4%
LOX IMVI
  growth at 1 µM: -91%
OVCAR-8 [7]
  growth at 1 µM: -30%
K562
  growth at 0.1 µM: 46%
CAKI-1 [8]
  growth at 0.1 µM: 75%
UO-31 [9]
  growth at 0.001 µM: 91%
[10]
  growth at 0.01 µM: 91%
SK-MEL-5
  GI50: 2.93 µM
  TGI: 9.9 µM
  CC50: 31.5 µM
NCI-H522
  growth at 0.1 µM: 87%
CAKI-1 [11]
  GI50: 1.8 µM
  TGI: 5.78 µM
  CC50: 41 µM
SK-MEL-28
  growth at 0.01 µM: 94%
UACC-62
  growth at 1 µM: 33%
MDA-MB-468 [12]
  growth at 1 µM: -62%
RXF 393
  growth at 0.01 µM: 90%
786-0
  growth at 1 µM: -34%
TK-10
  growth at 10 µM: -89%
MDA-MB-468 [13]
  growth at 0.01 µM: 85%
KM12
  GI50: 1.92 µM
  TGI: 4.87 µM
  CC50: 15.3 µM
SK-OV-3
  GI50: 1.2 µM
  TGI: 24.4 µM
  CC50: 49.6 µM
MOLT-4
  GI50: 2.03 µM
  LC50: > 100 µM
  TGI: 6.82 µM
T47D
  growth at 1 µM: -26%
